Key:
[1] = tested on: H. pylori contemporary clinical isolates; assay: MIC against contemporary clinical isolates; type: cell-based, Helicobacter pylori
[2] = tested on: C. difficile contemporary clinical isolates; assay: MIC against contemporary clinical isolates; type: cell-based, Clostridioides difficile
[3] = tested on: C. difficile UNT103-1 (VA11); assay: Hamster C. difficile infection model; type: in vivo, Golden Syrian hamsters
How it was run: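 Male Golden Syrian hamsters (80-90 g), singly housed, were infected orally by gavage three times with a sporulation-medium culture diluted to OD600 1 (~1.0 × 10^9 CFU/mL). […] Starting 18 h later (day 2), test compound, comparators or vehicle were given QD by oral gavage for 5 days. Survival was monitored through day 21.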

[4] = tested on: G. vaginalis contemporary clinical isolates; assay: MIC against contemporary clinical isolates; type: cell-based, Gardnerella vaginalis
H. pylori MMX 3719 = assay: Spontaneous resistance frequency and MPC; type: cell-based, Helicobacter pylori
C. difficile MMX 4381 = assay: Spontaneous resistance frequency and MPC; type: cell-based, Clostridioides difficile
G. Vaginalis MMX 5973 = assay: Spontaneous resistance frequency and MPC; type: cell-based, Gardnerella vaginalis
Tissue distribution = type: in vivo, Sprague–Dawley rats
[5] = tested on: H. pylori SS1 (CagA+, VacA+); assay: Mouse H. pylori infection model; type: in vivo, C57/BL6 mice; conditions: 45 mg/kg bid oral, 7 days, day 7
How it was run: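 Male C57/BL6 mice (20-25 g) received 0.25 mL gavage inocula on three days (6.40, 6.90, 7.15 log₁₀ CFU). Inocula were 5-day Columbia laked-horse-blood-agar growth suspended in saline to OD530 1.5-2.0. From 7 days post-inoculation, test compound, controls or vehicle were dosed bid by gavage for 7 days. Stomach CFU were counted ~18-20 h post-dose on Dent-supplemented plates (microaerobic, 37 °C, 6-7 days); LOQ <2.35 log₁₀ CFU/stomach.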

[6] = tested on: clinical isolates of H. pylori, C. difficile, and G. vaginalis; assay: MIC against contemporary clinical isolates; type: cell-based
[7] = tested on: H. pylori Rif-resistant, Mtz-resistant strains; assay: MIC comparison, H. pylori resistant mutant panel; type: cell-based, Helicobacter pylori
[8] = H. pylori isolates China (N = 49)
[9] = C. difficile isolates China (N = 46)
[10] = C. difficile isolates USA (N = 50)
[11] = H. pylori MMX 3719, conc. 0.5 μg/mL
[12] = H. pylori MMX 3719, conc. 1 μg/mL
[13] = H. pylori MMX 3719, conc. 2 μg/mL
[14] = H. pylori MMX 3719, conc. 4 μg/mL
[15] = C. difficile MMX 4381, conc. 1 μg/mL
[16] = C. difficile MMX 4381, conc. 2 μg/mL
[17] = C. difficile MMX 4381, conc. 4 μg/mL
[18] = G. Vaginalis MMX 5973, conc. 0.5 μg/mL
[19] = G. Vaginalis MMX 5973, conc. 1 μg/mL
[20] = G. Vaginalis MMX 5973, conc. 2 μg/mL
[21] = G. Vaginalis MMX 5973, conc. 4 μg/mL

CO[C@H]1/C=C/O[C@@]2(C)Oc3c(C)c(O)c4c(O)c(c(/C=N/N5CCN(C)CC5)c(O)c4c3C2=O)NC(=O)/C(C)=C\C=C\[C@H](C)[C@H](O)[C@@H](C)[C@@H](O)[C@@H](C)[C@H](OC(C)=O)[C@@H]1C [rifampin, reference compound]
MIC range [1, 8]: ≤0.06 to 64 µg/mL

Cc1ncc([N+](=O)[O-])n1CCO [metronidazole, reference compound]
MIC range [2, 9]: ≤0.06 to 32 µg/mL | MIC range [2, 10]: 0.12 to 4 µg/mL | mortality ([3]; 100 mg/kg QD oral, by day 4): 100%

CO[C@H]1/C=C/O[C@@]2(C)Oc3c(C)c(O)c4c(c3C2=O)C2=NC3(CCN(CCn5c([N+](=O)[O-])cnc5C)CC3)NC2=C(NC(=O)/C(C)=C\C=C\[C@H](C)[C@H](O)[C@@H](C)[C@@H](O)[C@@H](C)[C@H](OC(C)=O)[C@@H]1C)C4=O [Compound 10, 4-Deoxy-3,4-[2-spiro-[1-[2-(2-methyl-5-nitro-imidazol-1-yl)ethyl]-piperidin-4-yl]]-(1H)-imidazo-(2,5-dihydro)rifamycin S]
MIC range [1, 8]: ≤0.002 to 1 µg/mL | MIC range ([1]; H. pylori isolates USA (N = 200)): ≤0.001 to 2 µg/mL | MIC range [2, 9]: ≤0.06 to 2 µg/mL | MIC range [2, 10]: ≤0.002 to 4 µg/mL | MIC range ([4]; G. vaginalis isolates China (N = 24)): ≤0.004 to 0.06 µg/mL | MIC range ([4]; G. vaginalis isolates USA (N = 101)): ≤0.004 to 0.06 µg/mL | spontaneous frequency of mutation (H. pylori MMX 3719; H. pylori MMX 3719, all concentrations tested): < 5 × 10^–9 μg/mL | resistant colonies identified, mean (H. pylori MMX 3719; [11]): 0 | resistant colonies identified, test 1 (H. pylori MMX 3719; [11]): 0 | resistant colonies identified, test 2 (H. pylori MMX 3719; [11]): 0 | spontaneous resistance frequency (H. pylori MMX 3719; H. pylori MMX 3719, conc. 0.5 μg/mL, inoculum 1.90 × 10^8 CFU): <5 × 10^–9 | resistant colonies identified, mean (H. pylori MMX 3719; [12]): 0 | resistant colonies identified, test 1 (H. pylori MMX 3719; [12]): 0 | resistant colonies identified, test 2 (H. pylori MMX 3719; [12]): 0 | spontaneous resistance frequency (H. pylori MMX 3719; [12]): <5 × 10^–9 | resistant colonies identified, mean (H. pylori MMX 3719; [13]): 0 | resistant colonies identified, test 1 (H. pylori MMX 3719; [13]): 0 | resistant colonies identified, test 2 (H. pylori MMX 3719; [13]): 0 | spontaneous resistance frequency (H. pylori MMX 3719; [13]): <5 × 10^–9 | resistant colonies identified, mean (H. pylori MMX 3719; [14]): 0 | resistant colonies identified, test 1 (H. pylori MMX 3719; [14]): 0 | resistant colonies identified, test 2 (H. pylori MMX 3719; [14]): 0 | spontaneous resistance frequency (H. pylori MMX 3719; [14]): <5 × 10^–9 | resistant colonies identified, test 1 (C. difficile MMX 4381; C. difficile MMX 4381, conc. 0.5 μg/mL): 0 | spontaneous resistance frequency (C. difficile MMX 4381; C. difficile MMX 4381, conc. 0.5 μg/mL, inoculum 1.23 × 10^9 CFU): 8 × 10^–10 | resistant colonies identified, mean (C. difficile MMX 4381; [15]): 0 | resistant colonies identified, test 1 (C. difficile MMX 4381; [15]): 0 | resistant colonies identified, test 2 (C. difficile MMX 4381; [15]): 0 | spontaneous resistance frequency (C. difficile MMX 4381; [15]): <8 × 10^–10 | resistant colonies identified, mean (C. difficile MMX 4381; [16]): 0 | resistant colonies identified, test 1 (C. difficile MMX 4381; [16]): 0 | resistant colonies identified, test 2 (C. difficile MMX 4381; [16]): 0 | spontaneous resistance frequency (C. difficile MMX 4381; [16]): <8 × 10^–10 | resistant colonies identified, mean (C. difficile MMX 4381; [17]): 0 | resistant colonies identified, test 1 (C. difficile MMX 4381; [17]): 0 | resistant colonies identified, test 2 (C. difficile MMX 4381; [17]): 0 | spontaneous resistance frequency (C. difficile MMX 4381; [17]): <8 × 10^–10 | spontaneous frequency of mutation (C. difficile MMX 4381; C. difficile MMX 4381, lowest concentration tested): 8 × 10^–10 | resistant colonies identified, mean (G. Vaginalis MMX 5973; [18]): 0 | resistant colonies identified, test 1 (G. Vaginalis MMX 5973; [18]): 0 | resistant colonies identified, test 2 (G. Vaginalis MMX 5973; [18]): 0 | spontaneous resistance frequency (G. Vaginalis MMX 5973; G. Vaginalis MMX 5973, conc. 0.5 μg/mL, inoculum 4.50 × 10^8 CFU): <2 × 10^–9 | resistant colonies identified, mean (G. Vaginalis MMX 5973; [19]): 0 | resistant colonies identified, test 1 (G. Vaginalis MMX 5973; [19]): 0 | resistant colonies identified, test 2 (G. Vaginalis MMX 5973; [19]): 0 | spontaneous resistance frequency (G. Vaginalis MMX 5973; [19]): <2 × 10^–9 | resistant colonies identified, mean (G. Vaginalis MMX 5973; [20]): 0 | resistant colonies identified, test 1 (G. Vaginalis MMX 5973; [20]): 0 | resistant colonies identified, test 2 (G. Vaginalis MMX 5973; [20]): 0 | spontaneous resistance frequency (G. Vaginalis MMX 5973; [20]): <2 × 10^–9 | resistant colonies identified, mean (G. Vaginalis MMX 5973; [21]): 0 | resistant colonies identified, test 1 (G. Vaginalis MMX 5973; [21]): 0 | resistant colonies identified, test 2 (G. Vaginalis MMX 5973; [21]): 0 | spontaneous resistance frequency (G. Vaginalis MMX 5973; [21]): <2.00 × 10^–9 | spontaneous frequency of mutation (G. Vaginalis MMX 5973; G. vaginalis MMX 5973, all concentrations tested): < 2 × 10^–9 μg/mL | TNP-2198 concentration (Tissue distribution; ascites fluid, 24 h): BLOQ | TNP-2198 concentration (Tissue distribution; brain, 12 h): BLOQ | TNP-2198 concentration (Tissue distribution; brain, 24 h): BLOQ | TNP-2198 concentration (Tissue distribution; plasma, 24 h): BLOQ | TNP-2198 concentration (Tissue distribution; stomach content, 0.5 h): 3,264,000 ng/g | TNP-2198 concentration (Tissue distribution; stomach content, 2 h): 1,750,320 ng/g | TNP-2198 concentration (Tissue distribution; vaginal tissue, 24 h): BLOQ | mean bacterial stomach titer [5]: 1.70 log10 CFU | mortality ([3]; 5 mg/kg QD oral, days 7–9): 10–30% | survival ([3]; 5 mg/kg QD oral, during the 5-day dosing regimen): 100% | survival ([3]; 15 mg/kg QD oral days 2–6, through day 21): 100% | survival ([3]; 45 mg/kg QD oral days 2–6, through day 21): 100% | MIC90 [6]: < 1 µg/mL | fold more active than the 1:1 molar combination of the parent drugs ([7]; Mtz-resistant strain (CB1573)): 1- to 125 fold | fold more active than the 1:1 molar combination of the parent drugs ([7]; Rif-resistant strains (CB1902, CB1903 and CB1614)): 4- to 128 fold | fold more active than Rif, Rbt, or Mtz ([7]; dual Rif-resistant, Mtz-resistant strains (CB1771 and CB1893)): 32- to 64 fold
